Each block holds one molecule with its values, some of them ahead of it.
How the values were obtained:
[1] = target: T1, Angiotensin-converting enzyme (Rattus norvegicus) (UniProt P47820); test: Compound was tested for plasma inhibition of Angiotensin I converting enzyme activity in the conscious rat. Expressed as Inhibition of AI pressor response at 6 hr at a dose of 14.4 mg/kg po; format: organism-based; design: dose 14.4 mg/kg
T1 sequence (whole entry): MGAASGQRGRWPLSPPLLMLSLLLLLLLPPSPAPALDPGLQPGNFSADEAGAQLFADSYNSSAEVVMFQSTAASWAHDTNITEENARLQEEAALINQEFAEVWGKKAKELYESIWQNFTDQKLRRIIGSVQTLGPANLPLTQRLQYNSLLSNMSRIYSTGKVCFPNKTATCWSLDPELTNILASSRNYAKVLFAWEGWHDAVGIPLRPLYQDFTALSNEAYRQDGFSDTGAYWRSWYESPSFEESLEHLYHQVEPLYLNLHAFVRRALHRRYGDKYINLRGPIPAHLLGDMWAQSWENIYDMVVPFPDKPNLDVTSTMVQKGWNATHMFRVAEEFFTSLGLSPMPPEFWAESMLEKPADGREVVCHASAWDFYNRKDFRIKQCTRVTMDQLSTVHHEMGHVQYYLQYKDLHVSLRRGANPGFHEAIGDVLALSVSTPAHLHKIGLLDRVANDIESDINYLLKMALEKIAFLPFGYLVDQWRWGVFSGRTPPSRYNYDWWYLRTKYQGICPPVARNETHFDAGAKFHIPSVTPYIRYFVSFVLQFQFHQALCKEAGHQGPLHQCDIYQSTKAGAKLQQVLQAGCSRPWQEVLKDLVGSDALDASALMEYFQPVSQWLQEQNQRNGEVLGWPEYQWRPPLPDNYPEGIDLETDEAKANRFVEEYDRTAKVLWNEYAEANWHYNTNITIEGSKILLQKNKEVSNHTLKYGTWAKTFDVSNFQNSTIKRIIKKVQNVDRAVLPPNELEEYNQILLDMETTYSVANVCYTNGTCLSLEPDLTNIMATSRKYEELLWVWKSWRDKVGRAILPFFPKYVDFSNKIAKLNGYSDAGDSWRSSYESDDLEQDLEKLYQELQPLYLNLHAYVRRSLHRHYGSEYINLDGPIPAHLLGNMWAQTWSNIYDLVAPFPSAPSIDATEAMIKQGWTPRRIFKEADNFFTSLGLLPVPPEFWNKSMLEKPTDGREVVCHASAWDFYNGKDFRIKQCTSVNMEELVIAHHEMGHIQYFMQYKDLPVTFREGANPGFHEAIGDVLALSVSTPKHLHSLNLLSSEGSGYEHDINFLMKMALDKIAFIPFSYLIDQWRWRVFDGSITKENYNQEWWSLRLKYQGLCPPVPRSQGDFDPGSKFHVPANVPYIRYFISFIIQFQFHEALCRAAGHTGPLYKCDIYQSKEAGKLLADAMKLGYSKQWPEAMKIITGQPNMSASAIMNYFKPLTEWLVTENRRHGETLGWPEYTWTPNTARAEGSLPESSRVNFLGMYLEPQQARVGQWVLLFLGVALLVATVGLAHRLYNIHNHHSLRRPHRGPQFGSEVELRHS
Method in brief: (§1)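 Male conscious normotensive Sprague-Dawley rats (275-390 g), prepared under methohexital sodium (75 mg/kg ip) with femoral arterial and venous catheters. The next day, pressor responses to three angiotensin-I challenges (300 ng/kg iv) were recorded. Compound was then given orally and angiotensin-I challenges were repeated at set times. Percent inhibition is relative to the mean of the three baseline responses.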

[2] = target: T1, Angiotensin-converting enzyme (Rattus norvegicus); test: Compound was tested for plasma inhibition of Angiotensin I converting enzyme activity in the conscious rat. Expressed as Inhibition of AI pressor response at 2 hr at a dose of 14.4 mg/kg po; format: organism-based; design: dose 14.4 mg/kg
Method in brief: (§2)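 Male conscious normotensive Sprague-Dawley rats (275-390 g), given femoral arterial and venous catheters under methohexital sodium (75 mg/kg ip) anesthesia. Next day, pressor responses to three angiotensin-I challenges (300 ng/kg iv) recorded by direct arterial pressure. Compound then dosed orally, and AI challenge repeated at set times. Each post-dose response compared with the mean of the three baseline responses, giving % inhibition.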

[3] = target: T1, Angiotensin-converting enzyme (Rattus norvegicus); test: Compound was tested for plasma inhibition of Angiotensin I converting enzyme activity in the conscious rat. Expressed as Inhibition of AI pressor response at 4 hr at a dose of 14.4 mg/kg po; format: organism-based; design: dose 14.4 mg/kg; method in brief: as §1
[4] = target: T1, Angiotensin-converting enzyme (Rattus norvegicus); test: Compound was tested for plasma inhibition of Angiotensin I converting enzyme activity in the conscious rat. Expressed as Inhibition of AI pressor response at 1 hr at a dose of 14.4 mg/kg po; format: organism-based; design: dose 14.4 mg/kg; method in brief: as §2
[5] = target: T1, Angiotensin-converting enzyme (Rattus norvegicus); test: Compound was tested for plasma inhibition of Angiotensin I converting enzyme activity in the conscious rat. Expressed as Inhibition of AI pressor response at 6 hr at a dose of 13.5 mg/kg po; format: organism-based; design: dose 13.5 mg/kg; method in brief: as §1
[6] = target: T1, Angiotensin-converting enzyme (Rattus norvegicus); test: Compound was tested for plasma inhibition of Angiotensin I converting enzyme activity in the conscious rat. Expressed as Inhibition of AI pressor response at 2 hr at a dose of 13.5 mg/kg po; format: organism-based; design: dose 13.5 mg/kg; method in brief: as §2
[7] = target: T1, Angiotensin-converting enzyme (Rattus norvegicus); test: Compound was tested for plasma inhibition of Angiotensin I converting enzyme activity in the conscious rat. Expressed as Inhibition of AI pressor response at 1 hr at a dose of 13.5 mg/kg po; format: organism-based; design: dose 13.5 mg/kg; method in brief: as §2
[8] = target: T1, Angiotensin-converting enzyme (Rattus norvegicus); test: Compound was tested for plasma inhibition of Angiotensin I converting enzyme activity in the conscious rat. Expressed as Inhibition of AI pressor response at 4 hr at a dose of 13.5 mg/kg po; format: organism-based; design: dose 13.5 mg/kg; method in brief: as §1
Rattus norvegicus [9] = test: Plasma ANF Concentration in the Conscious Rat at a dose of 14.3(po)mg/kg at 2 h; format: functional
Method in brief: (§3)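 Male Sprague-Dawley rats (275-390 g), catheterized in femoral artery and vein under ketamine (150 mg/kg)/acepromazine, tethered and recovered 24 h, studied conscious. Continuous iv rat ANF(99-126) infusion at 450 ng/kg/min for 5 h; baseline blood at 60 min, then oral dosing, sampling at 30-240 min.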

Rattus norvegicus [10] = test: Plasma ANF Concentration in the Conscious Rat at a dose of 14.3(po)mg/kg at 4 h; format: functional; method in brief: as §3
Rattus norvegicus [11] = test: Plasma ANF Concentration in the Conscious Rat at a dose of 14.3(po)mg/kg at 1 h; format: functional; method in brief: as §3
[12] = target: T1, Angiotensin-converting enzyme (Rattus norvegicus); test: Compound was tested for plasma inhibition of Angiotensin I converting enzyme activity in the conscious rat. Expressed as Inhibition of AI pressor response at 1 hr at a dose of 14.3 mg/kg po; format: organism-based; design: dose 14.3 mg/kg; method in brief: as §2
Rattus norvegicus [13] = test: Plasma ANF Concentration in the Conscious Rat at a dose of 14.3(po)mg/kg at 0.5 h; format: functional; method in brief: as §3
[14] = target: T1, Angiotensin-converting enzyme (Rattus norvegicus); test: Compound was tested for plasma inhibition of Angiotensin I converting enzyme activity in the conscious rat. Expressed as Inhibition of AI pressor response at 4 hr at a dose of 14.3 mg/kg po; format: organism-based; design: dose 14.3 mg/kg; method in brief: as §1
[15] = target: T1, Angiotensin-converting enzyme (Rattus norvegicus); test: Compound was tested for plasma inhibition of Angiotensin I converting enzyme activity in the conscious rat. Expressed as Inhibition of AI pressor response at 6 hr at a dose of 14.3 mg/kg po; format: organism-based; design: dose 14.3 mg/kg; method in brief: as §1
[16] = target: T1, Angiotensin-converting enzyme (Rattus norvegicus); test: Compound was tested for plasma inhibition of Angiotensin I converting enzyme activity in the conscious rat. Expressed as Inhibition of AI pressor response at 2 hr at a dose of 14.3 mg/kg po; format: organism-based; design: dose 14.3 mg/kg; method in brief: as §2
[17] = target: T1, Angiotensin-converting enzyme (Rattus norvegicus); test: Compound was tested for plasma inhibition of Angiotensin I converting enzyme activity in the conscious rat. Expressed as Inhibition of AI pressor response at 4 hr at a dose of 12.1 mg/kg po; format: organism-based; design: dose 12.1 mg/kg; method in brief: as §2
[18] = target: T1, Angiotensin-converting enzyme (Rattus norvegicus); test: Compound was tested for plasma inhibition of Angiotensin I converting enzyme activity in the conscious rat. Expressed as Inhibition of AI pressor response at 1 hr at a dose of 12.1 mg/kg po; format: organism-based; design: dose 12.1 mg/kg; method in brief: as §2
[19] = target: T1, Angiotensin-converting enzyme (Rattus norvegicus); test: Compound was tested for plasma inhibition of Angiotensin I converting enzyme activity in the conscious rat. Expressed as Inhibition of AI pressor response at 2 hr at a dose of 12.1 mg/kg po; format: organism-based; design: dose 12.1 mg/kg; method in brief: as §2
[20] = target: T1, Angiotensin-converting enzyme (Rattus norvegicus); test: Compound was tested for plasma inhibition of Angiotensin I converting enzyme activity in the conscious rat. Expressed as Inhibition of AI pressor response at 6 hr at a dose of 12.1 mg/kg po; format: organism-based; design: dose 12.1 mg/kg; method in brief: as §1

Structure (SMILES): CCOC(=O)[C@H](Cc1ccc(OC(=O)c2cccs2)cc1)NC(=O)C1(NC(=O)[C@H](SC(C)=O)C(C)C)CCCC1
inhibition [1]: 26%
inhibition [2]: 37%
inhibition [3]: 36%
inhibition [4]: 29%

Structure (SMILES): CCOC(=O)[C@H](Cc1ccc(OC(=O)c2ccncc2)cc1)NC(=O)C1(NC(=O)[C@H](SC(C)=O)C(C)C)CCCC1
Control (Rattus norvegicus [9]): 183%
Control (Rattus norvegicus [10]): 159%
Control (Rattus norvegicus [11]): 193%
inhibition [12]: 79%
Control (Rattus norvegicus [13]): 165%
inhibition [14]: 70%
inhibition [15]: 55%
inhibition [16]: 75%

Structure (SMILES): CCOC(=O)[C@H](Cc1ccc(OC(=O)c2cccnc2)cc1)NC(=O)C1(NC(=O)[C@H](SC(C)=O)C(C)C)CCCC1
Control (Rattus norvegicus [9]): 246%
Control (Rattus norvegicus [10]): 277%
Control (Rattus norvegicus [11]): 234%
inhibition [12]: 78%
Control (Rattus norvegicus [13]): 246%
inhibition [14]: 67%
inhibition [15]: 60%
inhibition [16]: 75%

Results, then the molecule that gave them:

inhibition [5]: 21%
inhibition [6]: 28%
inhibition [7]: 24%
inhibition [8]: 25%
Structure (SMILES): CCOC(=O)Oc1ccc(C[C@H](NC(=O)C2(NC(=O)[C@H](SC(C)=O)C(C)C)CCCC2)C(=O)OCC)cc1

inhibition [17]: 37%
inhibition [18]: 74%
inhibition [19]: 69%
inhibition [20]: 19%
Structure (SMILES): CCCOC(=O)[C@H](Cc1ccc(O)cc1)NC(=O)C1(NC(=O)[C@H](SC(C)=O)C(C)C)CCCC1

inhibition [1]: 26%
inhibition [2]: 55%
inhibition [3]: 50%
inhibition [4]: 65%
Structure (SMILES): CCCCOC(=O)[C@H](Cc1ccc(O)cc1)NC(=O)C1(NC(=O)[C@H](SC(=O)CN2CCCCC2)C(C)C)CCCC1
